# Assay results taken from PMC4456214 (Molecular cancer therapeutics, 2015).
# “And” between values parts separate entries of the source, which are not always exact repeats. Equal entries are not always repeated.
# Columns and labels:
# [1] = target: Bag3 (Homo sapiens) (UniProt O95817); settings: cited from earlier work
# [2] = target: Hsp70-Bag3 interaction (Homo sapiens, UniProt P0DMV8); assay: Co-immunoprecipitation of Hsp70 from HeLa cells, blotted for Bag3; format: cell-based; settings: 50 μM
# Chain of Hsp70-Bag3 interaction (P0DMV8 2-641 limits assumed): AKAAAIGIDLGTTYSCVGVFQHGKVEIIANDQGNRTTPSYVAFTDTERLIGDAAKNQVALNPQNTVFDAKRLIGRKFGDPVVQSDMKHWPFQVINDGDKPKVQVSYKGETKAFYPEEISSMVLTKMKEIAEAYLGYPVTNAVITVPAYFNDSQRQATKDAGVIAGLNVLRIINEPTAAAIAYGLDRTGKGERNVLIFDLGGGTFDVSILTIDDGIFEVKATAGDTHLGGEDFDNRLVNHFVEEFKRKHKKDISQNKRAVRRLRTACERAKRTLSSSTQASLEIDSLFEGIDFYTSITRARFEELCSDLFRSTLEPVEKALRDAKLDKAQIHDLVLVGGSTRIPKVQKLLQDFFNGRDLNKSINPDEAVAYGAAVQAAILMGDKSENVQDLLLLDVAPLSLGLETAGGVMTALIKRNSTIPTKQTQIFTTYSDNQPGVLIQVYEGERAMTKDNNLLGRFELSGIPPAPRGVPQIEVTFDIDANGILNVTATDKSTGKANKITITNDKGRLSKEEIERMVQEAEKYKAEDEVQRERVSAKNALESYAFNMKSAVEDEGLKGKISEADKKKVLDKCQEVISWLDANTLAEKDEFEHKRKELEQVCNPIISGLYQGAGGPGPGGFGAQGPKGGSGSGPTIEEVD
# Procedure, shortened: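 HeLa extracts in M-PER lysis buffer at 5 mg total protein per mL. 500 μL samples took rabbit polyclonal anti-Hsp70 or goat IgG control, plus 1% DMSO or test compound at 50 μM final (5 mM stock). Rotated overnight at 4 °C, then 4 h on protein A/G Sepharose. Washed in PBS pH 7.4, eluted in SDS dye, run on 4–15% Tris-Tricine gel, immunoblotted for Hsp70 and Bag3 with chemiluminescence detection. Triplicate, quantification averaged.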
# [3] = system: mouse embryonic fibroblasts (MEFs); assay: MTT cell proliferation assay in normal fibroblasts; format: cell-based; settings: read-out: EC50, MEFs, 72 hours
# Procedure, shortened: (§1)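 Cells were plated at 2000 per well (MEFs) or 5000 per well (HeLa, MCF7) and left to attach overnight. Test compound at various concentrations was added, final DMSO 1%, for 72 h at 5% CO2. After 3 PBS washes, fresh medium with MTT reagent was added for 4 h at 37 °C in the dark, then detergent buffer. Absorbance was read at 570 nm. At least two independent experiments, each in triplicate.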
# [4] = system: MCF7; assay: MTT cell proliferation assay, MCF7; format: cell-based; settings: 72 hours
# Procedure, shortened: as §1
# [5] = system: HeLa; assay: MTT cell proliferation assay, HeLa; format: cell-based; settings: 72 hours
# Procedure, shortened: as §1
# [6] = system: OPM1; assay: Luciferase viability assay, multiple myeloma line OPM1; format: cell-based, Human; settings: 72 hours
# Procedure, shortened: (§2)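 Myeloma cells stably transduced with firefly luciferase were exposed to test compound at 11 concentrations between 30 nM and 30 uM for 72 h. Luciferin substrate was then added and bioluminescence read. Signal was normalised to mock-treated wells (100%) and no-cell wells (0%). IC50 came from fitted dose-response curves.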
# [7] = system: OPM2; assay: Luciferase viability assay, multiple myeloma line OPM2; format: cell-based, Human; settings: 72 hours
# Procedure, shortened: as §2
# [8] = system: FoxM1, HuR, p21, p27 in MCF7 breast cancer cells; assay: Western blot of cancer signaling proteins in MCF7 cells; format: cell-based
# [9] = Pharmacokinetics in mice; format: in vivo, NSG mice
# Procedure, shortened: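 NSG mice (three per group) received test compound at 0.3, 1 or 3 mg/kg intraperitoneally in 1:1 DMSO:PBS, dosed twice weekly for 2 weeks. After the final dose, tail-vein blood was taken at 1, 3, 8 and 24 h. Plasma levels were measured by LC-MS, and pharmacokinetic parameters including terminal half-life were calculated.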
# [10] = Animal toxicity study; format: in vivo, NSG mice
# [11] = system: MCF7 xenografts; assay: MCF7 xenograft model; format: in vivo, nude mice
# Procedure, shortened: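 One million MCF7 cells in Matrigel went subcutaneously on both flanks of 6-week-old NCR nude mice. After tumours reached 100 mm3, test compound at 3 mg/kg or 1:1 PBS:DMSO vehicle was given intraperitoneally on days 0, 2 and 4 (n=5 mice, 10 tumours). Caliper measurements every other day, mean volume with SEM. Treated tumours from three animals were Western blotted for signalling proteins.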
# [12] = system: HeLa xenograft; assay: HeLa xenograft model; format: in vivo; settings: 3 mg/kg, nude mice
# Procedure, shortened: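 One million HeLa cells in Matrigel were injected subcutaneously on both flanks of 6-week-old NCR nude mice. Once tumours were established, test compound at 3 mg/kg or 1:1 PBS:DMSO vehicle was given intraperitoneally on days 2, 4 and 6 (n=5 mice, 10 tumours per group). Tumours were measured by caliper every other day and mean volumes plotted with SEM.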
# [13] = MCF7 xenograft tumors, Western blot
# Chain of Hsp70 (P0DMV8 2-641): as the sequence (P0DMV8 2-641 limits assumed) above
# Chain of Bag3 (Homo sapiens) (O95817 2-575): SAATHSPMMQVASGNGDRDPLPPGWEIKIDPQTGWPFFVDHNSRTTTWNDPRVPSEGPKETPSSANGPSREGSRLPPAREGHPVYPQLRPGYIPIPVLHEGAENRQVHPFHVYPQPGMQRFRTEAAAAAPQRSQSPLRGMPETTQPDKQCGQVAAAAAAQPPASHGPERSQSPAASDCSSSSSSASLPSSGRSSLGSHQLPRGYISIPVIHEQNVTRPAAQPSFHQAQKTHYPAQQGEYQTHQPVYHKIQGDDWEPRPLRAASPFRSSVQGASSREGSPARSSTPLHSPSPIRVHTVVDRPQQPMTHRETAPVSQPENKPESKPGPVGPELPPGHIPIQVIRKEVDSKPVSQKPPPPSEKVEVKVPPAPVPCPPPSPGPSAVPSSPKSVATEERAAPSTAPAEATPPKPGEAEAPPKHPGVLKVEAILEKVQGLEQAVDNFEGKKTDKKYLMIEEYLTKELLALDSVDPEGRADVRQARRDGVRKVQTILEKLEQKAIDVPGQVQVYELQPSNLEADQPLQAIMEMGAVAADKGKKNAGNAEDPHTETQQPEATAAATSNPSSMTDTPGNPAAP
compound,measurement,setting,value
Hsp70 (from UniProt P0DMV8),Kd,[1],30 nM
CCn1c(=O)/c(=C2\Sc3cc(Cl)ccc3N2C)s/c1=C\c1scc[n+]1Cc1ccccc1.[Cl-] [JG-98],reduction of Hsp70-Bag3 interaction,[2],~ 60%
same,EC50,[3],4.5 µM and ~4.5 µM
same,activity against MCF7,[4],sub-micromolar activity
same,activity against HeLa,[5],sub-micromolar activity
same,sensitivity of OPM1,[6],relatively less sensitive
same,sensitivity of OPM2,[7],relatively less sensitive
same,levels of FoxM1 and HuR,[8],reduced
same,levels of the cell cycle inhibitors p27 and p21,[8],increasing
same,level in plasma,"[9]; 3 mg/kg intraperitoneal, after 1 hour, NSG mice",~ 70 nM
same,terminal half-life,"[9]; all three doses (0.3, 1, 3 mg/kg) intraperitoneal, NSG mice",approximately 20 hours
same,stability in animals,[9]; compared with YM-01,more stable than YM-01
same,oral bioavailability,[9]; mice,not orally bioavailable
same,weight loss,"[10]; 0.3, 1, 3 mg/kg intraperitoneal twice a week for 2 weeks, NSG mice",< 10%
same,alanine aminotransferase and total bilirubin,"[10]; after the final dose, markers of liver function",in the normal range
same,blood urea nitrogen (BUN) and creatinine levels,"[10]; all three dosages, after the final dose, renal function",normal
same,tolerability,"[10]; mouse, in vivo, ip",well tolerated
same,"tumor growth, MCF7 xenograft","[11]; 3 mg/kg intraperitoneal on days 0, 2 and 4, nude mice",limited tumor growth until day 6
same,HuR and FoxM1 in tumor samples,[11]; [13],tended to be decreased
same,p21 in tumor samples,[11]; [13],significantly elevated
same,"tumor growth, HeLa xenograft",[12],suppressed tumor growth
YM-01 [reference compound],reduction of Hsp70-Bag3 interaction,[2],~ 60%
